Assay results from ChEMBL document CHEMBL3865830, “Multifunctional diamine AGE/ALE inhibitors with potential therapeutical properties against Alzheimer's disease” (Eur J Med Chem, 2016).

Test system: not listed separately
Assay: Reactive carbonyl species trapping activity of compound assessed as MGO adduct formation at 10 mM preincubated for 24 hrs with MGO measured after 24 hrs by LCMS analysis
Format: physicochemical
Details: 10000 µM

Activity [%]	Compound
100	Cc1c(O)c(=O)ccn1CCC(=O)NCCCCC(N)CN.Cl.Cl (stereo unspecified)

Test system: not listed separately
Assay: Reactive carbonyl species trapping activity of compound assessed as MGO adduct formation at 10 mM preincubated for 24 hrs with MGO measured after 15 mins by LCMS analysis
Format: physicochemical
Details: 0.25 h, 10000 µM

Activity [%]	Compound
99	Cc1c(O)c(=O)ccn1CCC(=O)NCCCCC(N)CN.Cl.Cl (stereo unspecified)

Test system: not listed separately
Assay: Reactive carbonyl species trapping activity of compound assessed as MDA adduct formation at 10 mM preincubated for 24 hrs with MDA measured after 1 hr by LCMS analysis
Format: physicochemical
Details: 10000 µM

Activity [%]	Compound
88	Cc1c(O)c(=O)ccn1CCC(=O)NCCCCC(N)CN.Cl.Cl (stereo unspecified)

Test system: not listed separately
Assay: Antioxidant activity assessed as inhibition of AAPH-induced peroxyl radical generation measured as trolox equivalent at 10 uM preincubated for 30 mins followed by AAPH addition measured evey 60 secs for 60 cycles by ORAC-FL assay
Format: functional
Details: in the assay text read “90 secs” for “60 secs”
Method in brief: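 Fluorescein (12 nM) preincubated with compound (1-20 µM) or Trolox standard (1-50 µM) in D-PBS, at least 30 min at 37 °C. Reaction started with AAPH (30 mM). Fluorescence (ex 485/em 520 nm) read every 90 s for 60 cycles. Net AUC is converted to Trolox equivalents via the Trolox calibration line. Values are reported at 10 µM, from at least three independent experiments in triplicate.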

Compound	Activity (umolequiv/umol)
Cc1c(O)c(=O)ccn1CCC(=O)NCCCCC(N)CN.Cl.Cl (stereo unspecified)	1.24

Test system: not listed separately
Assay: Metal chelating activity of compound assessed as compound-Cu2+ complex formation at 200 uM after 10 mins in presence of CuSO4.5H2O by complexometric indicator murexide based UV-Vis spectrophotometric analysis
Format: physicochemical
Details: not given
Method in brief: (§1)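 Compound (0.02-2 mM) incubated with CuSO4 (120 µM) for 10 min at rt, in 10 mM hexamine/HCl with 10 mM KCl (pH 5.0), or in buffer/MeOH 75:25 for poorly soluble compounds. Murexide added, 1 min more. The A485/A520 ratio gives free Cu2+ from a CuSO4 calibration curve (0-125 µM). % chelation is taken by difference from the no-compound control; triplicates.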

Activity [%]	Compound
74.7	Cc1c(O)c(=O)ccn1CCC(=O)NCCCCC(N)CN.Cl.Cl (stereo unspecified)

Species: Rattus norvegicus
Assay: Cytotoxicity against rat […] PC12 cells assessed as reduction in cell viability at 10 to 100 uM after 24 hrs by WST8-based CCK8 assay
Format: toxicity
Details: pc-12, 24 h
Method in brief: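 PC12 Adh cells (rat pheochromocytoma-derived) grown in F-12K with 2.5% FBS, 15% horse serum and pen/strep at 37 °C, 5% CO2. Seeded at 5×10^3 cells/well; treated at 80% confluency with 10 or 100 µM for 24 h. 10% DMSO served as positive cytotoxicity control. CCK-8 added for 1 h at 37 °C, absorbance read at 450 nm. Viability given as % of untreated cells; at least three experiments in triplicate.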

Compound	Activity
Cc1c(O)c(=O)ccn1CCC(=O)NCCCCC(N)CN.Cl.Cl (stereo unspecified)	Non-Toxic

Test system: not listed separately
Assay: Reactive carbonyl species trapping activity of compound assessed as MGO adduct formation at 10 mM preincubated for 24 hrs with MGO measured after 0.25 hrs by LCMS analysis
Format: physicochemical
Details: 10000 µM

Activity [%]	Compound
99	Cc1c(O)c(=O)ccn1CCC(=O)NCCCCC(N)CN.Cl.Cl (stereo unspecified)

Test system: not listed separately
Assay: Reactive carbonyl species trapping activity of compound assessed as MGO adduct formation at 10 mM preincubated for 24 hrs with MGO measured after 0.5 hrs by LCMS analysis
Format: physicochemical
Details: 10000 µM

Activity [%]	Compound
99	Cc1c(O)c(=O)ccn1CCC(=O)NCCCCC(N)CN.Cl.Cl (stereo unspecified)

Test system: not listed separately
Assay: Reactive carbonyl species trapping activity of compound assessed as MGO adduct formation at 10 mM preincubated for 24 hrs with MGO measured after 1 hr by LCMS analysis
Format: physicochemical
Details: 10000 µM

Activity [%]	Compound
99	Cc1c(O)c(=O)ccn1CCC(=O)NCCCCC(N)CN.Cl.Cl (stereo unspecified)

Test system: not listed separately
Assay: Reactive carbonyl species trapping activity of compound assessed as MGO adduct formation at 10 mM preincubated for 24 hrs with MGO measured after 5 hrs by LCMS analysis
Format: physicochemical
Details: 10000 µM

Activity [%]	Compound
99	Cc1c(O)c(=O)ccn1CCC(=O)NCCCCC(N)CN.Cl.Cl (stereo unspecified)

Test system: not listed separately
Assay: Reactive carbonyl species trapping activity of compound assessed as MDA adduct formation at 10 mM preincubated for 24 hrs with MDA measured after 0.25 hrs by LCMS analysis
Format: physicochemical
Details: 10000 µM

Activity [%]	Compound
86	Cc1c(O)c(=O)ccn1CCC(=O)NCCCCC(N)CN.Cl.Cl (stereo unspecified)

Test system: not listed separately
Assay: Reactive carbonyl species trapping activity of compound assessed as MDA adduct formation at 10 mM preincubated for 24 hrs with MDA measured after 0.5 hrs by LCMS analysis
Format: physicochemical
Details: 10000 µM

Activity [%]	Compound
88	Cc1c(O)c(=O)ccn1CCC(=O)NCCCCC(N)CN.Cl.Cl (stereo unspecified)

Test system: not listed separately
Assay: Reactive carbonyl species trapping activity of compound assessed as MDA adduct formation at 10 mM preincubated for 24 hrs with MDA measured after 5 hrs by LCMS analysis
Format: physicochemical
Details: 10000 µM

Activity [%]	Compound
89	Cc1c(O)c(=O)ccn1CCC(=O)NCCCCC(N)CN.Cl.Cl (stereo unspecified)

Test system: not listed separately
Assay: Reactive carbonyl species trapping activity of compound assessed as MDA adduct formation at 10 mM preincubated for 24 hrs with MDA measured after 24 hrs by LCMS analysis
Format: physicochemical
Details: 10000 µM

Activity [%]	Compound
92	Cc1c(O)c(=O)ccn1CCC(=O)NCCCCC(N)CN.Cl.Cl (stereo unspecified)

Test system: not listed separately
Assay: Metal chelating activity of compound assessed as compound-Cu2+ complex formation at 0.02 mM after 10 mins in presence of CuSO4.5H2O by complexometric indicator murexide based UV-Vis spectrophotometric analysis
Format: physicochemical
Details: 20 µM
Method in brief: as §1

Activity [%]	Compound
21.31	Cc1c(O)c(=O)ccn1CCC(=O)NCCCCC(N)CN.Cl.Cl (stereo unspecified)

Test system: not listed separately
Assay: Metal chelating activity of compound assessed as compound-Cu2+ complex formation at 0.05 mM after 10 mins in presence of CuSO4.5H2O by complexometric indicator murexide based UV-Vis spectrophotometric analysis
Format: physicochemical
Details: 50 µM
Method in brief: as §1

Activity [%]	Compound
38.95	Cc1c(O)c(=O)ccn1CCC(=O)NCCCCC(N)CN.Cl.Cl (stereo unspecified)

Test system: not listed separately
Assay: Metal chelating activity of compound assessed as compound-Cu2+ complex formation at 0.08 mM after 10 mins in presence of CuSO4.5H2O by complexometric indicator murexide based UV-Vis spectrophotometric analysis
Format: physicochemical
Details: 80 µM
Method in brief: as §1

Activity [%]	Compound
48.35	Cc1c(O)c(=O)ccn1CCC(=O)NCCCCC(N)CN.Cl.Cl (stereo unspecified)

Test system: not listed separately
Assay: Metal chelating activity of compound assessed as compound-Cu2+ complex formation at 0.1 mM after 10 mins in presence of CuSO4.5H2O by complexometric indicator murexide based UV-Vis spectrophotometric analysis
Format: physicochemical
Details: 100 µM
Method in brief: as §1

Activity [%]	Compound
52.98	Cc1c(O)c(=O)ccn1CCC(=O)NCCCCC(N)CN.Cl.Cl (stereo unspecified)

Test system: not listed separately
Assay: Metal chelating activity of compound assessed as compound-Cu2+ complex formation at 0.5 mM after 10 mins in presence of CuSO4.5H2O by complexometric indicator murexide based UV-Vis spectrophotometric analysis
Format: physicochemical
Details: 500 µM
Method in brief: as §1

Activity [%]	Compound
91.66	Cc1c(O)c(=O)ccn1CCC(=O)NCCCCC(N)CN.Cl.Cl (stereo unspecified)

Test system: not listed separately
Assay: Metal chelating activity of compound assessed as compound-Cu2+ complex formation at 1 mM after 10 mins in presence of CuSO4.5H2O by complexometric indicator murexide based UV-Vis spectrophotometric analysis
Format: physicochemical
Details: 1000 µM
Method in brief: as §1

Activity [%]	Compound
96	Cc1c(O)c(=O)ccn1CCC(=O)NCCCCC(N)CN.Cl.Cl (stereo unspecified)

Test system: not listed separately
Assay: Metal chelating activity of compound assessed as compound-Cu2+ complex formation at 2 mM after 10 mins in presence of CuSO4.5H2O by complexometric indicator murexide based UV-Vis spectrophotometric analysis
Format: physicochemical
Details: 2000 µM
Method in brief: as §1

Activity [%]	Compound
97.73	Cc1c(O)c(=O)ccn1CCC(=O)NCCCCC(N)CN.Cl.Cl (stereo unspecified)
